A short description of assay [1]: Cytotoxicity against human GLC cells by MTT assay. Format: functional, cell-based. In short, it runs like this:
(§1)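 MTT cytotoxicity assay against tumour cells; IC50 taken as mean of three independent assays.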

Assay [2] can be described thus: Inhibition of human c-myc G-quadruplex Pu27 DNA amplification at 5.0 uM by PCR-stop assay. In short, it runs like this:
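PCR-stop: Pu27 template with complementary oligomer in 1× PCR buffer, 0.16 mM dNTP, 2.5 U Taq, compound at 1.0, 2.5, 4.0 or 5.0 μM; 94 °C 3 min, then 30 cycles of 94/58/72 °C for 30 s each; products on 15% native PAGE in TBE, silver stained.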

Assay [3] is filed under the species Homo sapiens. The assay can be described thus: Binding affinity to duplex F10T DNA assessed as change melting temperature at 2.0 uM by FRET melting assay.
The species entered for assay [4] is Homo sapiens. The assay can be described thus: Binding affinity to human c-myc G-quadruplex Pu18 DNA assessed as change melting temperature at 2.0 uM by FRET melting assay. In short, it runs like this:
(§2)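 FRET melting of dual-labelled Pu18 (5'-FAM/3'-TAMRA), 0.2 μM, in 10 mM Tris–HCl pH 7.2 with 0.2 mM KCl, compound 2.0 μM; fluorescence recorded on a real-time PCR instrument; Tm read from melting curves, ΔTm relative to no-compound control.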

A further assay has as its system NCI. The assay can be described thus: Cytotoxicity against human NCI cells by MTT assay. The format is functional, cell-based. Put shortly:
as §1
In general terms: Formazan colour is commonly taken as a measure of viable cells.

For assay [5], the species on record is Homo sapiens. Nature of the assay: Binding affinity to human c-myc G-quadruplex Pu18 DNA assessed as melting temperature at 2.0 uM by FRET melting assay. Put shortly:
as §2

Assay [6] can be described thus: Binding affinity to duplex F10T DNA assessed as melting temperature at 2.0 uM by FRET melting assay.
Assay [7] is filed under the species Homo sapiens. The assay can be described thus: Induction of G-quadruplex formation in human c-myc Pu27 DNA at 10 uM […] by gel electrophoresis.
For assay [8], the system named is HL-60. The assay can be described thus: Inhibition of human c-myc gene transcription in HL60 cells at 0.7-1.7 uM after 4 days by RT-PCR. The format is functional, cell-based.
For assay [9], the system named is HL-60. Nature of the assay: Antiproliferative activity against human HL60 cells assessed as cell count and viability at 5 to 10 uM. The format is functional, cell-based. In short, it runs like this:
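HL60 cells (RPMI-1640, 10% FBS, penicillin/streptomycin, 37 °C, 5% CO2), about 5000 per well, given freshly dissolved compound at 0–10 μM for 4 days, re-dosed at day 5 for a further 4 days; cell count and viability by trypan blue exclusion daily from day 1 to day 8.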

Each structure is given as a SMILES string. The source made the active and inactive calls. No cut-off for these calls is given here.

As to `COc1ccc2cc3[n+](cc2c1NCCCN1CCCCC1)CCc1cc2c(cc1-3)OCO2`, the values for the IC50 (in assay [1]; in assay [2]; in the assay on NCI) were 69 µM, 3.2 µM and 38 µM, respectively. Further, the ΔTm in the assay listed under Homo sapiens [3] came to 1 °C; in the assay filed under Homo sapiens [4], 24 °C. Also, the Tm in the assay filed under Homo sapiens [5] amounted to 78 °C; in assay [6] it was 59 °C.
For `COc1ccc2cc3[n+](cc2c1NCCCN1CCOCC1)CCc1cc2c(cc1-3)OCO2`, the values for the IC50 (in assay [1]; in assay [2]; with NCI) were 102 µM, 4.8 µM and 85 µM, respectively. Moreover, the ΔTm was found to be 0 °C in the assay filed under Homo sapiens [3] and 17 °C in the assay filed under Homo sapiens [4]. Also, the Tm in the assay listed under Homo sapiens [5] came out at 71 °C; in [6] it was 58 °C.
Consider `COc1ccc2cc3[n+](cc2c1NCCN(C)C)CCc1cc2c(cc1-3)OCO2`, for which the values for the IC50 (in assay [1]; in [2]; in the assay with NCI) were 56 µM, 3.9 µM and 36 µM, respectively. Also, the results for the ΔTm in the assay filed under Homo sapiens [3] and in the assay listed under Homo sapiens [4] were 0 °C and 19 °C, respectively. For the same compound, the Tm in the assay listed under Homo sapiens [5] amounted to 73 °C; in assay [6] it was 58 °C.
With `COc1ccc2cc3[n+](cc2c1NCCO)CCc1cc2c(cc1-3)OCO2`, the IC50 was determined as 51 µM in assay [1], 5.5 µM in assay [2] and 35 µM in the assay on NCI. Also, the ΔTm came to 0 °C in the assay listed under Homo sapiens [3] and 12 °C in the assay listed under Homo sapiens [4]. Besides, the results for the Tm (in the assay filed under Homo sapiens [5]; in [6]) were 66 °C and 58 °C, respectively.
As for `COc1ccc2cc3[n+](cc2c1NCCCN(C)C)CCc1cc2c(cc1-3)OCO2`, the IC50 in assay [1] was 64 µM; in [2] it was 3.3 µM; in the assay on NCI, 29 µM. Moreover, the figures for the ΔTm in the assay filed under Homo sapiens [3] and in the assay filed under Homo sapiens [4] were 1 °C and 20 °C, respectively. The Tm in the assay filed under Homo sapiens [5] came out at 74 °C; in assay [6], 59 °C.
With `COc1ccc2cc3[n+](cc2c1NCCCCCCN)CCc1cc2c(cc1-3)OCO2`, the outcome in the assay listed under Homo sapiens [7], with HL-60 [8] and in the assay with HL-60 [9] was Active. Besides, the IC50 in [1] came out at 9 µM; in [2] it was 2 µM; in the assay on NCI, 4 µM. Further, the ΔTm in the assay listed under Homo sapiens [3] turned out to be 2 °C; in the assay filed under Homo sapiens [4], 29 °C. For the same compound, the Tm in the assay filed under Homo sapiens [5] was determined as 83 °C; in assay [6], 60 °C.
`COc1ccc2cc3[n+](cc2c1NCCN1CCCCC1)CCc1cc2c(cc1-3)OCO2`: the IC50 in assay [1] is 38 µM; in [2] it was 4 µM; with NCI, 22 µM. The ΔTm worked out at 0 °C in the assay filed under Homo sapiens [3] and 20 °C in the assay filed under Homo sapiens [4]. The Tm came out at 74 °C in the assay listed under Homo sapiens [5] and 58 °C in [6].
With `COc1ccc2cc3[n+](cc2c1NCCCN1CCCC1)CCc1cc2c(cc1-3)OCO2`, the IC50 in assay [1] was found to be 32 µM; in [2], 2.3 µM; with NCI, 22 µM. For the same compound, the values for the ΔTm in the assay filed under Homo sapiens [3] and in the assay listed under Homo sapiens [4] were 2 °C and 25 °C, respectively. The Tm came to 78 °C in the assay filed under Homo sapiens [5] and 60 °C in assay [6].
For the compound `COc1ccc2cc3[n+](cc2c1NCCc1ccccc1)CCc1cc2c(cc1-3)OCO2`, the IC50 in [1] was determined as 18 µM; in [2], 3.6 µM; in the assay with NCI, 2 µM. Moreover, the ΔTm in the assay listed under Homo sapiens [3] was determined as 1 °C; in the assay listed under Homo sapiens [4] it was 20 °C. In addition, the Tm in the assay filed under Homo sapiens [5] amounted to 74 °C; in assay [6], 59 °C.
On to `COc1ccc2cc3[n+](cc2c1NCCN1CCOCC1)CCc1cc2c(cc1-3)OCO2`, for which the results for the IC50 (in assay [1]; in assay [2]; with NCI) were 50 µM, 7.1 µM and 50 µM, respectively. Besides, the ΔTm was determined as 1 °C in the assay filed under Homo sapiens [3] and 18 °C in the assay filed under Homo sapiens [4]. The Tm in the assay listed under Homo sapiens [5] was 72 °C; in assay [6], 59 °C.
Consider `COc1ccc2cc3[n+](cc2c1OC)CCc1cc2c(cc1-3)OCO2`, for which the ΔTm amounted to 2 °C in the assay filed under Homo sapiens [3] and 1 °C in the assay filed under Homo sapiens [4]. Besides, the Tm in the assay filed under Homo sapiens [5] turned out to be 55 °C.

What is called IC50 is the midpoint of a concentration-inhibition curve. A low value points to greater potency in that assay. By ΔTm is commonly meant the change in melting temperature against a reference sample.

The values are drawn from ChEMBL document CHEMBL1156609, “9-N-Substituted berberine derivatives: stabilization of G-quadruplex DNA and down-regulation of oncogene c-myc” (Bioorg Med Chem, 2008).
